From ChEMBL document CHEMBL1139804, “In vitro affinities of various halogenated benzamide derivatives as potential radioligands for non-invasive quantification of D(2)-like dopamine receptors” (Bioorg Med Chem, 2007)

What was measured:
D(1A) dopamine receptor = D(1A) dopamine receptor (Sus scrofa, UniProt P50130); test: Displacement of [3H]SCH23990 from dopamine D1 receptor in pig striatal membrane; assay type: cell membranes, Striatum
D(2) dopamine receptor [1] = target: T1, D(2) dopamine receptor (Homo sapiens, UniProt P14416); test: Displacement of [3H]spiperone from dopamine D2short receptor in CHO cells; assay type: cell-based
Summary of the method: (§1)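 Competition binding used membranes from stably transfected CHO cells expressing human D2long, D2short, D3 or D4.4 receptor, with [³H]spiperone at 0.1 nM final.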

D(2) dopamine receptor [2] = target: T1, D(2) dopamine receptor; test: Displacement of [3H]spiperone from dopamine D2long receptor in CHO cells; assay type: cell-based; summary of the method: as §1
D(3) dopamine receptor = D(3) dopamine receptor (Homo sapiens, UniProt P35462); test: Displacement of [3H]spiperone from dopamine D3 receptor in CHO cells; assay type: cell-based; summary of the method: as §1
D(4) dopamine receptor = target: T2, D(4) dopamine receptor (Homo sapiens, UniProt P21917); test: Displacement of [3H]spiperone from dopamine D4.4 receptor in CHO cells; assay type: cell-based; summary of the method: as §1
T2 sequence (P21917 whole entry): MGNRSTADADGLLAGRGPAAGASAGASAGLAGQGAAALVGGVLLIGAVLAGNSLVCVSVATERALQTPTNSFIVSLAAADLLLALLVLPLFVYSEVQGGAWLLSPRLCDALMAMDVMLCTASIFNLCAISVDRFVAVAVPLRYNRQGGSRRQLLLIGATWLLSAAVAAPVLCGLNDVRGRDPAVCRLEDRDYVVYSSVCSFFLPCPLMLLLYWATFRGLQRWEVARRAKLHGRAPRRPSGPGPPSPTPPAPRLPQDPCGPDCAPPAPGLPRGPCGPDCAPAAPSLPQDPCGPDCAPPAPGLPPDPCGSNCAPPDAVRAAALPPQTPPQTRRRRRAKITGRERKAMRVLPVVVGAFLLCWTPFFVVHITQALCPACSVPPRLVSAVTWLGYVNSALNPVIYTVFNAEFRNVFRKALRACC

[3] = Lipophilicity, log D at pH 7.4; conditions: buffer
[4] = Displacement of [3H]8HO-DPAT from serotonin 5-HT1A receptor in pig cortical membrane
[5] = Displacement of [3H]ketanserin from serotonin 5-HT2 receptor in pig cortical membrane
[6] = Displacement of [3H]prazosin from adrenergic-alpha-1 receptor in pig cortical membrane

T1 sequence (P14416 whole entry): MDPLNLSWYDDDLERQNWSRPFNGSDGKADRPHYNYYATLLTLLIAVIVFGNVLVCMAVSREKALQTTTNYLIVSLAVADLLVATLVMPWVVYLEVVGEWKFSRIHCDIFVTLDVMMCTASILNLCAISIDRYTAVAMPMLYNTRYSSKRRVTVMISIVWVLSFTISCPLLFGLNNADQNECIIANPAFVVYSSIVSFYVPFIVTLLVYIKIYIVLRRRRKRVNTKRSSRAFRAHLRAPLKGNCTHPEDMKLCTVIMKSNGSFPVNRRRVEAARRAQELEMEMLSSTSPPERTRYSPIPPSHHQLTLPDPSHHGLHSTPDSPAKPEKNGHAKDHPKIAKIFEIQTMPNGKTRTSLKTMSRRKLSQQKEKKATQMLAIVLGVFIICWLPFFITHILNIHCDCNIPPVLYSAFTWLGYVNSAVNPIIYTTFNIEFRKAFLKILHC
D(1A) dopamine receptor, sequence (P50130 whole entry): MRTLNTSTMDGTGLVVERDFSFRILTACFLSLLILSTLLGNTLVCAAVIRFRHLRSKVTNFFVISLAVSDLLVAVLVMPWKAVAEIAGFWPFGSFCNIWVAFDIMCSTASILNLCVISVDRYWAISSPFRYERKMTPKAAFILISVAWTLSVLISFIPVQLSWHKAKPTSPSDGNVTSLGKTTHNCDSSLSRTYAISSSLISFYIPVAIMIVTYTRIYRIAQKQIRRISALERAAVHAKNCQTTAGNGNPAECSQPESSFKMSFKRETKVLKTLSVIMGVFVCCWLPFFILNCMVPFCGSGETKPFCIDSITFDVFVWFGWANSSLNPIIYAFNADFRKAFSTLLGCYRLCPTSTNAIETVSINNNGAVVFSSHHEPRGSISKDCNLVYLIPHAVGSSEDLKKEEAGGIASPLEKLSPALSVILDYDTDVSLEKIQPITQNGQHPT
D(3) dopamine receptor, sequence (P35462 whole entry): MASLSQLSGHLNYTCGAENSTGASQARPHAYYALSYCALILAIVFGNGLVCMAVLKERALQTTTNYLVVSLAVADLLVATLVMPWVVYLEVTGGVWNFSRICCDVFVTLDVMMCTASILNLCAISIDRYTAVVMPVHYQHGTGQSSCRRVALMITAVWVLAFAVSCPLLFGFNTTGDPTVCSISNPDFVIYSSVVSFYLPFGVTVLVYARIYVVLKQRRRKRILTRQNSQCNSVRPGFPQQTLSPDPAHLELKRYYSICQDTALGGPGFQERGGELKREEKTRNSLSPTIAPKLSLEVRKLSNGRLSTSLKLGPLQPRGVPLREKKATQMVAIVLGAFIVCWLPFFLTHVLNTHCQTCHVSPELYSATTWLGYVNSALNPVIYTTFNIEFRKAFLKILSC

SMILES | Ki (D(1A) dopamine receptor) | Ki (D(2) dopamine receptor [1]) | Ki (D(2) dopamine receptor [2]) | Ki (D(3) dopamine receptor) | Ki (D(4) dopamine receptor) | logD [3] | Ki [4] | Ki [5] | Ki [6]
CCN1CCC[C@H]1CNC(=O)c1c(OC)ccc(I)c1O [IOLOPRIDE] | 12 µM | 0.0042 µM | 0.0042 µM | 0.0042 µM | 0.57 µM | 3.13 | 1.1 µM | 2 µM | 1.9 µM
C=CCN1CCC[C@H]1CNC(=O)c1cc(CCCF)ccc1OC | 30 µM | 0.03 µM | 0.03 µM | 0.033 µM | 3 µM | 2.63 | 2.3 µM | 4.5 µM | 1.9 µM
CCN1CCC[C@H]1CNC(=O)c1c(O)c(Cl)cc(Cl)c1OC [RACLOPRIDE] | 37 µM | – | – | 0.015 µM | 3.1 µM | – | 4.4 µM | 3.5 µM | 3 µM
C=CCN1CCC[C@H]1CNC(=O)c1cc(Br)ccc1OC | 17 µM | 0.027 µM | 0.023 µM | 0.022 µM | 1.7 µM | 2.71 | 0.23 µM | 2.1 µM | 2 µM

The next lines start with the values.

Ki (D(1A) dopamine receptor) | Ki (D(2) dopamine receptor [1]) | Ki (D(2) dopamine receptor [2]) | Ki (D(3) dopamine receptor) | Ki (D(4) dopamine receptor) | logD [3] | Ki [4] | Ki [5] | Ki [6] | SMILES
18 µM | 0.00074 µM | 0.00068 µM | 0.00046 µM | 0.25 µM | 2.91 | 0.15 µM | 0.49 µM | 1.1 µM | C=CCN1CCC[C@H]1CNC(=O)c1cc(I)cc(OC)c1OC
13 µM | 0.00088 µM | 0.00085 µM | 0.0006 µM | 0.21 µM | 2.83 | 0.14 µM | 1.1 µM | 1.6 µM | C=CCN1CCC[C@H]1CNC(=O)c1cc(Br)cc(OC)c1OC
18 µM | 0.0021 µM | 0.0022 µM | – | 1.3 µM | 2.66 | 1.1 µM | 3.7 µM | 0.97 µM | C=CCN1CCC[C@H]1CNC(=O)c1cc(CCCF)cc(OC)c1OC [FALLYPRIDE]
13 µM | 0.015 µM | 0.014 µM | 0.011 µM | 0.63 µM | 2.81 | 0.17 µM | 2.4 µM | 2 µM | C=CCN1CCC[C@H]1CNC(=O)c1cc(I)ccc1OC
